Laboratory results as given in paper PMC4013241 (Molecular cancer therapeutics, 2014).

Tests used:
P70S6K phosphorylation = assay: Western blot of phosphorylated P70S6K in U87 cells; format: cell-based, human; conditions: 6.3 μM, 1 h, mean ± S.D.
Summary of the method: (§1)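 U87 cells in DMEM with 10% FBS at 37°C, 5% CO2, grown on 10 cm plates and exposed to test compound for 1 h. Lysed on ice in buffer containing PMSF, phosphatase and protease inhibitors; 20 μg protein run on SDS-PAGE and blotted to PVDF. Detected with IRDye/Alexa 680 secondaries and quantified by Odyssey imaging against total protein and β-actin, relative to control. Blots repeated at least three times.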

[1] = system: p-Akt in intracerebral U87 brain tumors; assay: In vivo pharmacodynamics: p-Akt in brain tumor; parameters: species or system mouse; conditions: for p-Akt nadir, of control: within 30 min
Summary of the method: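 NIH Swiss nude mice carried U87 cells (10^6 in 10 μl PBS) implanted stereotactically into the caudate putamen. Test compound was given as an IV tail-vein bolus of 5 or 25 mg/kg, or 25 mg/kg 1 h after oral EGFR inhibitor (200 mg/kg). Tumours were collected from 5 min to 10 h (17 h with co-dosing) and lysed at 20 μl buffer/mg. Phospho/total Akt and Erk were measured by MSD as percent of control, at least three mice per time point. ABEC was reported in %-h.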

p-mTOR [S2481 and 2448] = assay: Immunoblot of p-mTOR in U87 cells; format: cell-based, human; conditions: 6.3 μM ON123300 alone or with 13.3 μM GFN, 1 h
Summary of the method: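 U87 cells were treated 1 h with 6.3 μM test compound, 13.3 μM EGFR inhibitor or both. Lysis buffer held PMSF plus phosphatase and protease inhibitors; lysates were sonicated and spun at 21,000 × g. 20 μg protein per lane went on SDS-PAGE and PVDF, blocked in 5% milk. Primary antibody was 1 h at room temperature or overnight at 4°C. Bands quantified densitometrically as percentages; mean ± S.D. of three experiments.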

ABC transporters = conditions: based on previous studies; cited from earlier work
[2] = system: phosphorylated Akt, CREB, JNK pan, Erk, p38γ; assay: Human phospho-MAPK array in U87 cells; format: cell-based; conditions: 6.3 μM, 1 h
Summary of the method: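 U87 cells on 10 cm plates were exposed to 6.3 μM test compound for 1 h, rinsed in cold PBS and lysed at 1 × 10^7 cells/ml, rocking 30 min at 4°C. 200 μg of supernatant protein was mixed with detection antibody cocktail for 1 h at room temperature. The mixture was applied to array membranes overnight at 4°C, then streptavidin-HRP for 30 min. Chemiluminescent spots were recorded on X-ray film.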

p-Erk [3] = assay: p-Erk in GBM39 cells; format: cell-based, human; conditions: 4μM
VEGFR3 = VEGFR3 (Homo sapiens, UniProt P35916); assay: Biochemical kinase screen
Rb S780 phosphorylation = assay: Western blot of phosphorylated Rb S780 in U87 cells; format: cell-based, human; conditions: 6.3 μM, 1 h, mean ± S.D.
Summary of the method: as §1

U87 cells = assay: Annexin V apoptosis by flow cytometry; format: cell-based, human; conditions: 24 h
Summary of the method: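 U87 cells in 12-well plates, cultured overnight, then exposed 24 h to test compound (6.3 μM), an EGFR inhibitor (13.3 μM) or both. Floating and attached cells were pooled and stained with Annexin V-FITC (10 μg/ml) in HEPES-buffered saline (pH 7.4) with Ca2+ and Mg2+. Flow cytometry at 5000 events/sample. Reported as mean ± S.D. of three experiments.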

[4] = system: 40S ribosomal protein S6 [rpS6] phosphorylation; assay: Western blot of phosphorylated rpS6 in U87 cells; format: cell-based, human; conditions: 6.3 μM, 1 h, mean ± S.D.
Summary of the method: as §1

p-C-Raf S259 = assay: Western blot of p-C-Raf S259 in U87 or U87PTEN cells; format: cell-based, human; conditions: 6.3 μM, 1 h
Summary of the method: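 U87 or PTEN-expressing U87 cells in 6-well plates were pretreated 1 h with vehicle, 50 μM LY294002 or 1 μM wortmannin. Test compound was then added at 6.3 μM for 1 h. Lysates (20 μg protein) were resolved by SDS-PAGE, transferred to PVDF, blocked in 5% milk and immunoblotted.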

Akt = assay: Biochemical kinase screen
[5] = In vivo pharmacokinetics in mice bearing intracerebral U87 tumors; parameters: species or system mouse; conditions: for AUC / Kp / Tmax / clearance / Vd / half-life: NIH Swiss nude, mouse, iv; for Kp: Pbt (brain tumor partition coefficient, AUCbt/AUCp); for clearance: CL; for Vd: Vss; for half-life: t½; for peak concentration in brain: at 5 min
Summary of the method: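 Same intracerebral U87 nude-mouse model, single IV tail-vein bolus of 5 or 25 mg/kg. Plasma, normal brain and tumour were taken from 3–4 mice per time point (5 min–10 h). Tissues were saline-rinsed and homogenised 20% w/w in water. Samples (10 μl) were protein-precipitated with 40 μl cold acetonitrile and quantified by ESI LC/MS/MS. Noncompartmental analysis; AUC to last observable concentration by linear-log interpolation.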

p-Akt = p-Akt in U87 cells by western blot / MSD assay; format: cell-based, human; conditions: 6.3 μM
Summary of the method: (§2)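 U87 cells received increasing test compound concentrations for 1 h, or 6.3 μM over a time course. Phospho- and total Akt/Erk were measured by western blot or MSD multispot immunoassay, loading 20 μg (Akt) or 5 μg (Erk) lysate in duplicate. Plates were incubated overnight at 4°C, then detection antibody for 2 h at room temperature. Signals were background-corrected; phospho/total percentage expressed relative to control.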

p-Erk [6] = assay: p-Erk in U87 cells by western blot / MSD assay; format: cell-based, human
Summary of the method: as §2

[7] = plasma, 5 mg/kg, ON123300 5 mg/kg IV
[8] = plasma, 25 mg/kg, ON123300 25 mg/kg IV

Chain of VEGFR3 (P35916 25-1363): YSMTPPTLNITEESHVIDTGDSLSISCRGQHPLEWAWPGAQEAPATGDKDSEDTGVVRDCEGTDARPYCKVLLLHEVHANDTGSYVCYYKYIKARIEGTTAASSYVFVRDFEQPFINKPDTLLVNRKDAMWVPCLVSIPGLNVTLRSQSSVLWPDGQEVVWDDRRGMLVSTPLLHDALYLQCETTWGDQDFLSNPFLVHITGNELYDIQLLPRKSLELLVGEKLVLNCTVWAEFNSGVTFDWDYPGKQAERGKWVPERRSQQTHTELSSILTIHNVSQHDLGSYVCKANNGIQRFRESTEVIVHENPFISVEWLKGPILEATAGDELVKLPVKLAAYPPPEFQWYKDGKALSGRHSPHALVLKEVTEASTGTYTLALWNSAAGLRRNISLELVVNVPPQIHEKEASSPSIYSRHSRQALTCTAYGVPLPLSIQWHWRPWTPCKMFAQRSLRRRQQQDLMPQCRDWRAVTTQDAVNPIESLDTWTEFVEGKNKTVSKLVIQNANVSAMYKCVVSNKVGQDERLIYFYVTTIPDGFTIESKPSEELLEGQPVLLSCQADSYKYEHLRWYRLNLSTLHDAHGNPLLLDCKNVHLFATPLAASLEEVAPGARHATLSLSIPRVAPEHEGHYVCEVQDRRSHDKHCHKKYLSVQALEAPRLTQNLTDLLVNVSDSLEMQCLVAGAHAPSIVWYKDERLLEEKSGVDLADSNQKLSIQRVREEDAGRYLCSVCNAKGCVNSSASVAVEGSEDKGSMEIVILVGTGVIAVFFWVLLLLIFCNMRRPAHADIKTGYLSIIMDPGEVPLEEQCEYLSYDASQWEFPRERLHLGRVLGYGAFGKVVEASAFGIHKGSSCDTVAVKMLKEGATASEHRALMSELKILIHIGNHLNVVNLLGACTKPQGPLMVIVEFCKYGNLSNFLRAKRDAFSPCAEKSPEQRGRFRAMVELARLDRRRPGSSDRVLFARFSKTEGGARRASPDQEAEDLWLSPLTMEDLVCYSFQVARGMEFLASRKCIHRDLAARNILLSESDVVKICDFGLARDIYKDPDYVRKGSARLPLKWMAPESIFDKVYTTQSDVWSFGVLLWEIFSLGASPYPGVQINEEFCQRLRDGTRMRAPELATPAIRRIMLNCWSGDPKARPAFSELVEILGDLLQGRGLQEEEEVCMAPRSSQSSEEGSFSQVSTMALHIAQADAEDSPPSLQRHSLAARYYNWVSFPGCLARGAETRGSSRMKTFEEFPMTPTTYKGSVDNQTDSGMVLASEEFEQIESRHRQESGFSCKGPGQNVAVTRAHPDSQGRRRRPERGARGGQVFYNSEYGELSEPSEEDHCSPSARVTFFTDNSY

CN1CCN(c2ccc(Nc3ncc4cc(C#N)c(=O)n(C5CCCC5)c4n3)cc2)CC1 [ON123300]
phosphorylation of P70S6K relative to control (P70S6K phosphorylation): 31.8 %± 2.1 | change in p-Akt ABEC from 5 mg/kg to 25 mg/kg ([1]; IV): 5 fold | ABEC p-Akt ([1]; ON123300 5 mg/kg IV): 63.2 %_h | p-Akt nadir, of control ([1]; ON123300 5 mg/kg IV): 73% | ABEC p-Akt ([1]; ON123300 25 mg/kg IV): 304.9 %_h | ABEC p-Akt ([1]; ON123300 25 mg/kg IV 1 h after oral 200 mg/kg GFN): 765.0 %_h | ABEC p-Akt ([1]; ON123300 25 mg/kg IV plus oral 200 mg/kg GFN): 765 %-h | p-Akt nadir ([1]; ON123300 25 mg/kg IV plus oral 200 mg/kg GFN, at 4 h after the ON123300 dose): about 30% | p-Akt level at 10 h ([1]; ON123300 25 mg/kg IV, 10 h): ~60% | p-Akt nadir, of control ([1]; ON123300 25 mg/kg IV): 60% | expression of p-mTOR S2448 (p-mTOR [S2481 and 2448]): 86% ± 3.1 | expression of p-mTOR S2481 (p-mTOR [S2481 and 2448]): 102% ± 5.2 | substrate for the ABC transporters (ABC transporters): unlikely to be a substrate | p-Erk and p38γ levels [2]: increased | phosphorylated Akt, CREB and JNK pan expression levels [2]: decreased | peak p-Erk activation relative to the control (p-Erk [3]): 174% | inhibitory action against VEGFR3 (VEGFR3): appreciable inhibitory action | phosphorylation of Rb S780 relative to control (Rb S780 phosphorylation): 54.5% ± 6.3 | apoptotic cell death (Annexin V staining) (U87 cells): induced cell death by apoptosis in a dose-dependent manner | phosphorylation of rpS6 relative to control [4]: 60.5% ± 1.0 | p-C-Raf S259 expression (p-C-Raf S259): partially decreased | direct inhibition of Akt (Akt): did not directly inhibit | AUC ([5]; brain tumor, 5 mg/kg, AUCbt, ON123300 5 mg/kg IV): 6890 ng·h/mL | Kp ([5]; brain tumor, 5 mg/kg, ON123300 5 mg/kg IV): 5.7 | AUC ([5]; brain tumor, 25 mg/kg, AUCbt, brain tumor, ON123300 25 mg/kg IV 1 h after oral 200 mg/kg GFN): 49400 ng·h/mL | AUC ([5]; brain tumor, 25 mg/kg, AUCbt, ON123300 25 mg/kg IV): 63200 ng·h/mL | Kp ([5]; brain tumor, 25 mg/kg, ON123300 25 mg/kg IV): 15 | Tmax ([5]; brain tumor, 25 mg/kg, Tmax brain tumor, ON123300 25 mg/kg IV): 1 h | AUC ([5]; brain, 5 mg/kg, AUCb, ON123300 5 mg/kg IV): 3120 ng·h/mL | AUC ([5]; brain, 25 mg/kg, AUCb, ON123300 25 mg/kg IV): 11700 ng·h/mL | Tmax ([5]; brain, 25 mg/kg, Tmax brain, ON123300 25 mg/kg IV): 0.083 h | AUC ([5]; plasma, 5 mg/kg, AUCp, ON123300 5 mg/kg IV): 1210 ng·h/mL | clearance [5, 7]: 69.1 mL/min/kg | Vd ([5]; plasma, 5 mg/kg, plasma, ON123300 5 mg/kg IV): 3.6 L/kg | half-life [5, 7]: 1.5 h | AUC ([5]; plasma, 25 mg/kg, AUCp, ON123300 25 mg/kg IV): 4220 ng·h/mL | clearance [5, 8]: 98.7 mL/min/kg | Vd ([5]; plasma, 25 mg/kg, plasma, ON123300 25 mg/kg IV): 10.2 L/kg | half-life [5, 8]: 1.5 h | reduction in the total clearance of ON123300 in the presence of GFN ([5]; ON123300 25 mg/kg IV, oral 200 mg/kg GFN): 33% | Cmax brain tumor ([5]; brain tumor, ON123300 5 mg/kg IV): 6493 ng/mL | Cmax brain tumor ([5]; brain tumor, ON123300 25 mg/kg IV): 27250 ng/mL | Cmax brain tumor ([5]; brain tumor, ON123300 25 mg/kg IV 1 h after oral 200 mg/kg GFN): 20900 ng/mL | peak concentration in brain ([5]; brain, ON123300 5 mg/kg IV): 5735 ng/g | peak concentration in brain ([5]; brain, ON123300 25 mg/kg IV): 12432 ng/g | Cmax brain ([5]; brain, ON123300 25 mg/kg IV): 12432.5 ng/mL | Cmax brain ([5]; brain, ON123300 25 mg/kg IV 1 h after oral 200 mg/kg GFN): 16300 ng/mL | increase in AUCp from 5 mg/kg to 25 mg/kg ([5]; plasma, IV): 3.5 fold | time of p-Akt nadir (p-Akt): 30 min | phosphorylation of Akt relative to control (p-Akt; 1 h, western blot, mean ± S.D.): 40.1% ± 5.7 | p-Erk relative to control (p-Erk [6]; 6.3 μM, 1 h, western blot, mean ± S.D.): 120 % ± 6.9 | p-Erk elevation relative to pre-treatment (p-Erk [6]; 6.3 μM, over 6 h): about 2 fold | concentration giving 100% increase in p-Erk compared to vehicle (p-Erk [6]; 1 h, western blot and MSD): about 7 μM
